Results from ChEMBL document CHEMBL3525907, “Studies on the metabolism and biological activity of the epimers of sulindac” (Drug Metab Dispos, 2011).
Calls of active or inactive are those of the source. The rule behind the calls is not given here.

Experiments:
[1] = target: T1, Methionine-R-sulfoxide reductase B1 (Rattus norvegicus, UniProt Q52KJ8); test: Drug metabolism in rat liver S100 fraction assessed as MSRB1-mediated DABS-Met formation measured per mg of protein at 200 uM by HPLC analysis; assay type: ADME, tissue-based
T1 sequence (Q52KJ8 whole entry): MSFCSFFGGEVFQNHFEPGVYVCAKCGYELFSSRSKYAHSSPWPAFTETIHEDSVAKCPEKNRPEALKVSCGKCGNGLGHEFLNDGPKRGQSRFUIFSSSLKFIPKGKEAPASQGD
How it was run: (§1)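 Fractions (S-100, 30–70% ammonium sulfate cut) from rat liver purification; aliquots incubated with 200 μM (R)-sulindac or 200 μM DABS-R-Met(o) in 100 mM Tris pH 7.4 with 15 mM DTT or Trx system (1 mM NADPH, TrxB, TrxA), 37°C. Stopped with acetonitrile; C18 HPLC, sulindac sulfide at 330 nm, DABS-Met at 436 nm. Specific activity as nmol product/mg protein/h.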

[2] = target: T1, Methionine-R-sulfoxide reductase B1; test: Drug metabolism in rat liver ammonium sulfate fraction assessed as MSRB1-mediated DABS-Met formation measured per mg of protein at 200 uM by HPLC analysis; assay type: ADME, tissue-based; how it was run: as §1
[3] = target: T1, Methionine-R-sulfoxide reductase B1; test: Drug metabolism in rat liver DEAE fraction assessed as MSRB1-mediated DABS-Met formation measured per mg of protein at 200 uM by HPLC analysis; assay type: ADME, tissue-based
How it was run: (§2)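 Rat liver purification fractions (DEAE, G50 peak) assayed with 200 μM DABS-R-Met(o) in 100 mM Tris pH 7.4, DTT (15 mM) or Trx system (1 mM NADPH, TrxB, TrxA) as reductant, 37°C; acetonitrile stop; DABS-Met resolved on C18 HPLC, absorbance 436 nm; activity per mg protein, expressed as purification factor.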

[4] = target: T1, Methionine-R-sulfoxide reductase B1; test: Drug metabolism in rat liver G50 fraction assessed as MSRB1-mediated DABS-Met formation measured per mg of protein at 200 uM by HPLC analysis; assay type: ADME, tissue-based; how it was run: as §2
[5] = test system: Liver microsome; test: Drug metabolism in rat liver microsomes at […] after 60 mins by HPLC analysis; assay type: ADME; conditions: 1 h
How it was run: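 Uninduced rat liver microsomes (100,000g pellet, washed), 20–80 μg protein, incubated with 20 nmol sulindac epimer in 100 μl 100 mM potassium phosphate pH 7.4 with NADPH-regenerating system (1.5 mM NADPH, 5 mM glucose 6-phosphate, G6PDH, 5 mM MgCl2), 60 min, 37°C. Stopped with 3 volumes acetonitrile; sulfone quantified by C18 HPLC. Six rat preparations.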

[6] = Drug metabolism in rat liver cytosolic fraction at 20 nM after 60 mins by HPLC analysis; assay type: ADME, tissue-based; conditions: cytosol, 1 h
[7] = target: Cytochrome P450 1A1 (Rattus norvegicus, UniProt P00185); test: Drug metabolism assessed as rat recombinant CYP1A1-mediated sulindac sulfone formation measured per pmol of protein at 500 uM after 90 mins by HPLC analysis; assay type: ADME; conditions: recombinant enzyme, 1.5 h
Cytochrome P450 1A1, sequence (P00185 whole entry): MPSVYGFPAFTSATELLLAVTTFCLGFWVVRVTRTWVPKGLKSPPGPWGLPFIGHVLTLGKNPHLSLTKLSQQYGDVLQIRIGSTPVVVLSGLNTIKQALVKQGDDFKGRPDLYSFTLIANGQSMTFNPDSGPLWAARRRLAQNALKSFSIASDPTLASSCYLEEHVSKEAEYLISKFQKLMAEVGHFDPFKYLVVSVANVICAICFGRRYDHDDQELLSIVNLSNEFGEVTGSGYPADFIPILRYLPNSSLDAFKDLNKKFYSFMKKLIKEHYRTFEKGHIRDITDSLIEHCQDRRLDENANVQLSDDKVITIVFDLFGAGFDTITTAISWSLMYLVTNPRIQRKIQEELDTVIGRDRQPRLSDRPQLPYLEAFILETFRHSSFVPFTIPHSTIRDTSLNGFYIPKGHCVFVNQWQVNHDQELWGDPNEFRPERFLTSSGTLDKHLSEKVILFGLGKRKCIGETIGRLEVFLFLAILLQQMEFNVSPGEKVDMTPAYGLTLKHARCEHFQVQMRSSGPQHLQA
How it was run: (§3)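 Recombinant rat or human P450 Supersomes (some with cytochrome b5, variable reductase) incubated with (R)-sulindac at 500 μM or (S)-sulindac at 200 μM plus NADPH-regenerating system in 100 mM potassium phosphate pH 7.4 at 37°C, linear up to 90 min; acetonitrile stop; sulfone by C18 HPLC at 330 nm; ≥3 runs; pmol/pmol enzyme/h, mean ± S.E.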

[8] = target: Cytochrome P450 1A2 (Rattus norvegicus, UniProt P04799); test: Drug metabolism assessed as rat recombinant CYP1A2-mediated sulindac sulfone formation measured per pmol of protein at 500 uM after 90 mins by HPLC analysis; assay type: ADME; conditions: recombinant enzyme, 1.5 h; how it was run: as §3
Cytochrome P450 1A2 (Rattus norvegicus, UniProt P04799), sequence (P04799 whole entry): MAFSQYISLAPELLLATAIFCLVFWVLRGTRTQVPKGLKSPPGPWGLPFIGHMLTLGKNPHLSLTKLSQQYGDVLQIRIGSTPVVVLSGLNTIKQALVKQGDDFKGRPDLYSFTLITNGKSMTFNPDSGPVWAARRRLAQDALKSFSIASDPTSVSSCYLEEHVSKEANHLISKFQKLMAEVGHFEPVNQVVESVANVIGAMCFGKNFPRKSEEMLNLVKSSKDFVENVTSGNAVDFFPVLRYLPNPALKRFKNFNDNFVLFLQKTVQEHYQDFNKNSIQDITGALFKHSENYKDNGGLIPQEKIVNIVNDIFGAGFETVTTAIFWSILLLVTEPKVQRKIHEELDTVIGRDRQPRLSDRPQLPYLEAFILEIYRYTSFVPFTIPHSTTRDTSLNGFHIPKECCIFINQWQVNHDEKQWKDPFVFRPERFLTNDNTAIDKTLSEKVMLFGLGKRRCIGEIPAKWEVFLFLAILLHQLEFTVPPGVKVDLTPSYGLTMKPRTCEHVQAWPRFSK

[9] = target: Cytochrome P450 1A2 (Homo sapiens, UniProt P05177); test: Drug metabolism assessed as human recombinant CYP1A2-mediated sulindac sulfone formation measured per pmol of protein at 500 uM after 90 mins by HPLC analysis; assay type: ADME; conditions: recombinant enzyme, 1.5 h; how it was run: as §3
Cytochrome P450 1A2 (Homo sapiens, UniProt P05177), sequence (P05177 whole entry): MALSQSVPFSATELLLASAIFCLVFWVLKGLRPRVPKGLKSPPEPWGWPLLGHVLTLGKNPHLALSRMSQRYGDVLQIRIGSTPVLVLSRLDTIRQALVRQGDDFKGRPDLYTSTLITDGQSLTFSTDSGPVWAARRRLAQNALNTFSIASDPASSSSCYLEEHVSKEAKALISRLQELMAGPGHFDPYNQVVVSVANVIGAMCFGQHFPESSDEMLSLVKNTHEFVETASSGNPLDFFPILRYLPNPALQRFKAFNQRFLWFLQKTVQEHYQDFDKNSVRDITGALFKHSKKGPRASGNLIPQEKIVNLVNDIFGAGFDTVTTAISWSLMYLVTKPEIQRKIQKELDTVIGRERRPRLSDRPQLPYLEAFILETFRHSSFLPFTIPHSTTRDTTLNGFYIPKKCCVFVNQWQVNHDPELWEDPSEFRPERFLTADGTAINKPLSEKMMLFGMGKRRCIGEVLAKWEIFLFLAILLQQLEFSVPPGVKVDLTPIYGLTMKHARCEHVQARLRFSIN

[10] = target: Cytochrome P450 1B1 (Homo sapiens, UniProt Q16678); test: Drug metabolism assessed as human recombinant CYP1B1-mediated sulindac sulfone formation measured per pmol of protein at 500 uM after 90 mins by HPLC analysis; assay type: ADME; conditions: recombinant enzyme, 1.5 h; how it was run: as §3
Cytochrome P450 1B1, sequence (Q16678 whole entry): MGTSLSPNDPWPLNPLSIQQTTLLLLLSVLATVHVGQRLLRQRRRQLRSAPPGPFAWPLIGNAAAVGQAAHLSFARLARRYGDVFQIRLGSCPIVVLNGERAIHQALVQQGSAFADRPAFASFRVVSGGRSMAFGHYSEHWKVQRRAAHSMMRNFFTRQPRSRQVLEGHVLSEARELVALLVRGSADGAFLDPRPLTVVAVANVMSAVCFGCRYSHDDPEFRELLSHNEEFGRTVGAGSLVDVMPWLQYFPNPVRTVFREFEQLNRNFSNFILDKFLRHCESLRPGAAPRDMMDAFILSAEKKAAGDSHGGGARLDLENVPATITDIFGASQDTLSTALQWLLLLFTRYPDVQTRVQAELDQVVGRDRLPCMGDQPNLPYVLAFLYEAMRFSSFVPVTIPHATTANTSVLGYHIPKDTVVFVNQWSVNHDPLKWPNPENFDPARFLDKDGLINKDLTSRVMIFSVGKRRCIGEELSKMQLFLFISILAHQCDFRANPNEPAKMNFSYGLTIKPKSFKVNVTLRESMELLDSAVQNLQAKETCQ

[11] = target: Cytochrome P450 3A4 (Homo sapiens, UniProt P08684); test: Drug metabolism assessed as human recombinant CYP3A4-mediated sulindac sulfone formation measured per pmol of protein at 500 uM after 90 mins by HPLC analysis; assay type: ADME; conditions: recombinant enzyme, 1.5 h; how it was run: as §3
Cytochrome P450 3A4, sequence (P08684 whole entry): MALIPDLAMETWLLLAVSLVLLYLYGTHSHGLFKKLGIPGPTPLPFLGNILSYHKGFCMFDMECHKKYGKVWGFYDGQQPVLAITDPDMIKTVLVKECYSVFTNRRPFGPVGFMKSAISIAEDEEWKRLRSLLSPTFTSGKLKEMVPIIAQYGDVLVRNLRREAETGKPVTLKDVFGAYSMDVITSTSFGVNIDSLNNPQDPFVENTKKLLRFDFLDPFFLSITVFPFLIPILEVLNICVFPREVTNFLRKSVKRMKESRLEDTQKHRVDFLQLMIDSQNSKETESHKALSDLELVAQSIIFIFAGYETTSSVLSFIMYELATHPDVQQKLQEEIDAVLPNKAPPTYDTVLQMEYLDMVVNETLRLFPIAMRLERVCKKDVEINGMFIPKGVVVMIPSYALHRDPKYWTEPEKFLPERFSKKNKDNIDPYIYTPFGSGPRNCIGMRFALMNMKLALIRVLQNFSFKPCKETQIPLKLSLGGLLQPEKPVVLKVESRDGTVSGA

[12] = target: Cytochrome P450 3A2 (Rattus norvegicus, UniProt P05183); test: Drug metabolism assessed as rat recombinant CYP3A2-mediated sulindac sulfone formation measured per pmol of protein at 500 uM after 90 mins by HPLC analysis; assay type: ADME; conditions: recombinant enzyme, 1.5 h; how it was run: as §3
[13] = target: Cytochrome P450 2B1 (Rattus norvegicus, UniProt P00176); test: Drug metabolism assessed as rat recombinant CYP2B1-mediated sulindac sulfone formation measured per pmol of protein at 500 uM after 90 mins by HPLC analysis; assay type: ADME; conditions: recombinant enzyme, 1.5 h; how it was run: as §3
Cytochrome P450 2B1, sequence (P00176 whole entry): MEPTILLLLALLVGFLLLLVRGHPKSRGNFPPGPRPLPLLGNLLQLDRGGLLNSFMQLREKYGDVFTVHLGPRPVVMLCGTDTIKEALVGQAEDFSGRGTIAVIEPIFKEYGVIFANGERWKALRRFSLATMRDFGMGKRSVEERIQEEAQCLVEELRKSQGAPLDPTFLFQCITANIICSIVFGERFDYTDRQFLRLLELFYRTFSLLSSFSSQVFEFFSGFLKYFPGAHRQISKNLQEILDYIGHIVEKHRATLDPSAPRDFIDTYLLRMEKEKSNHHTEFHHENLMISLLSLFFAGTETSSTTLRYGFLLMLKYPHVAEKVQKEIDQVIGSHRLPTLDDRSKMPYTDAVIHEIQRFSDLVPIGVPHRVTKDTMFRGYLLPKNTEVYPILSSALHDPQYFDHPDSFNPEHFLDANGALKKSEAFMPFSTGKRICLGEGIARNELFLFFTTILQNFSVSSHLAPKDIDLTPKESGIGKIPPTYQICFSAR

[14] = target: Cytochrome P450 2C8 (Homo sapiens, UniProt P10632); test: Drug metabolism assessed as human recombinant CYP2C8-mediated sulindac sulfone formation measured per pmol of protein at 500 uM after 90 mins by HPLC analysis; assay type: ADME; conditions: recombinant enzyme, 1.5 h; how it was run: as §3
Cytochrome P450 2C8, sequence (P10632 whole entry): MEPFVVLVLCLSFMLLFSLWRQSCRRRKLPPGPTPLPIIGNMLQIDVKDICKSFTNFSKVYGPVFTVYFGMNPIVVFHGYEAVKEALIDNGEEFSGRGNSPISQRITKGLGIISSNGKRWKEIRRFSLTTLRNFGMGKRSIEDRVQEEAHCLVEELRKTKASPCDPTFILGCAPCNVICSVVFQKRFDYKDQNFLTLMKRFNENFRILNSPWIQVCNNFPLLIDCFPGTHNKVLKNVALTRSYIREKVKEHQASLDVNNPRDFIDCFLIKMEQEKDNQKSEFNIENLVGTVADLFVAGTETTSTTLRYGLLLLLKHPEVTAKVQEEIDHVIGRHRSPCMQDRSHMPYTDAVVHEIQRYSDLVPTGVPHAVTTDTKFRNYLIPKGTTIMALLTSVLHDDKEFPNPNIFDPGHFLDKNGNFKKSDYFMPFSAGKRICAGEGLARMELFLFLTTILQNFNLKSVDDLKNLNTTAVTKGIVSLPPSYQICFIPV

[15] = target: Cytochrome P450 2C9 (Homo sapiens, UniProt P11712); test: Drug metabolism assessed as human recombinant CYP2C9-mediated sulindac sulfone formation measured per pmol of protein at 500 uM after 90 mins by HPLC analysis; assay type: ADME; conditions: recombinant enzyme, 1.5 h; how it was run: as §3
Cytochrome P450 2C9, sequence (P11712 whole entry): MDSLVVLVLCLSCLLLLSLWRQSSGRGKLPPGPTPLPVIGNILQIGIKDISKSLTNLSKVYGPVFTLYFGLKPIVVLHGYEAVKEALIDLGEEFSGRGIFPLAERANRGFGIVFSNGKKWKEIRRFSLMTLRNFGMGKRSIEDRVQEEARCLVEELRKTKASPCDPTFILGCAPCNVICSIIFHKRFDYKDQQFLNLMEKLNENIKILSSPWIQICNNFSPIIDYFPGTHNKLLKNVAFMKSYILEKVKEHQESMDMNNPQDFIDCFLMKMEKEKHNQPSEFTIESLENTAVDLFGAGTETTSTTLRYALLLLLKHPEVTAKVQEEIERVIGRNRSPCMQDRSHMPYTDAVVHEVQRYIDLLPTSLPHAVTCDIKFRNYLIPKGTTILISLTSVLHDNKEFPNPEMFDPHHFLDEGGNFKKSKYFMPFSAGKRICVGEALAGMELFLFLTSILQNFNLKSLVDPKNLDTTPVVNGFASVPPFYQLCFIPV

[16] = target: Cytochrome P450 2C19 (Homo sapiens, UniProt P33261); test: Drug metabolism assessed as human recombinant CYP2C19-mediated sulindac sulfone formation measured per pmol of protein at 500 uM after 90 mins by HPLC analysis; assay type: ADME; conditions: recombinant enzyme, 1.5 h; how it was run: as §3
[17] = target: Cytochrome P450 2D6 (Homo sapiens, UniProt P10635); test: Drug metabolism assessed as human recombinant CYP2D6-mediated sulindac sulfone formation measured per pmol of protein at 500 uM after 90 mins by HPLC analysis; assay type: ADME; conditions: recombinant enzyme, 1.5 h; how it was run: as §3
Cytochrome P450 2D6, sequence (P10635 whole entry): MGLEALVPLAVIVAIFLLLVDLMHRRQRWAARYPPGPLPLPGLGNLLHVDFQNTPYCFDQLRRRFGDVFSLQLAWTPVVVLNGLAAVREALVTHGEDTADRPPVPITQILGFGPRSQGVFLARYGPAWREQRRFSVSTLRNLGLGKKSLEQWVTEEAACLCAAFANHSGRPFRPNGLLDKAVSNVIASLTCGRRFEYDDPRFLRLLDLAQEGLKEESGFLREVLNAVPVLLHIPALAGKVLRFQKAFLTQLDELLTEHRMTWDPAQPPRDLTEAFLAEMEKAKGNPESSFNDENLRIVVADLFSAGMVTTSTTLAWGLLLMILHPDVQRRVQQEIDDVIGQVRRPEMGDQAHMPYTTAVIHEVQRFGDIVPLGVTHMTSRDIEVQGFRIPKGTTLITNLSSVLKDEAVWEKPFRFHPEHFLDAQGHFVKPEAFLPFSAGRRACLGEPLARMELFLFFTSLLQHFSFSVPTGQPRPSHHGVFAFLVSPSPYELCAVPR

[18] = Drug metabolism in human HepG2 cells assessed as induction of cytochrome P450-mediated sulindac sulfone formation at 125 uM preincubated for 2 to 24 hrs followed by compound-washout and fresh compound addition measured after 1 hr by HPLC analysis; assay type: ADME, cell-based; conditions: hepg2, 1 h
How it was run: (§4)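 HepG2 cells in MEM/10% FBS grown to 80% confluence, pretreated 2–24 h with 125 μM (R)- or (S)-sulindac at 37°C, 5% CO2; washed with PBS, then 200 μM (R)- or (S)-sulindac in fresh medium for 1 h at 37°C; medium mixed with 3 volumes acetonitrile and analysed by HPLC for sulfone.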

[19] = Activity of cytochrome P450 in human HepG2 cells assessed as enzyme-mediated drug metabolism at 125 uM preincubated for 2 to 24 hrs followed by compound-washout and fresh compound addition measured after 1 hr by HPLC analysis; assay type: ADME, cell-based; conditions: hepg2, 1 h; how it was run: as §4
[20] = Drug metabolism assessed as Escherichia coli MSRB-mediated reduced product formation; assay type: ADME
[21] = target: Methionine-R-sulfoxide reductase B2, mitochondrial (Homo sapiens, UniProt Q9Y3D2); test: Drug metabolism assessed as human MSRB2-mediated reduced product formation; assay type: ADME
Methionine-R-sulfoxide reductase B2, mitochondrial, sequence (Q9Y3D2 whole entry): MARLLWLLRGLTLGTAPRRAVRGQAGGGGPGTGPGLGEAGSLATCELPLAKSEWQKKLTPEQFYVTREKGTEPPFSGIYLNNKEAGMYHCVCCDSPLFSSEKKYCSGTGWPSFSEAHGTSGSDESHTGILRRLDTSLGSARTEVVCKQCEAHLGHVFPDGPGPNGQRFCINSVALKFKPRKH

[22] = target: Methionine-R-sulfoxide reductase B3 (Homo sapiens, UniProt Q8IXL7); test: Drug metabolism assessed as human MSRB3-mediated reduced product formation; assay type: ADME
Methionine-R-sulfoxide reductase B3, sequence (Q8IXL7 whole entry): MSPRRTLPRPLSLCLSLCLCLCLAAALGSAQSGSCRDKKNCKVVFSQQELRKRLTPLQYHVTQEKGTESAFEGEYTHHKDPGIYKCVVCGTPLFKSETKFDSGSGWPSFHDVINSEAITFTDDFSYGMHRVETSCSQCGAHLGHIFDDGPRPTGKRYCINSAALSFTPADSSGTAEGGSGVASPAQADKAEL

[23] = target: T1, Methionine-R-sulfoxide reductase B1; test: Drug metabolism in rat liver S100 fraction assessed as MSRB1-mediated reduced product formation measured per mg of protein at 200 uM by HPLC analysis; assay type: ADME, tissue-based; how it was run: as §1
[24] = target: T1, Methionine-R-sulfoxide reductase B1; test: Drug metabolism in rat liver ammonium sulfate fraction assessed as MSRB1-mediated reduced product formation measured per mg of protein at 200 uM by HPLC analysis; assay type: ADME, tissue-based; how it was run: as §1
[25] = target: T1, Methionine-R-sulfoxide reductase B1; test: Drug metabolism in rat liver DEAE fraction assessed as MSRB1-mediated reduced product formation measured per mg of protein at 200 uM by HPLC analysis; assay type: ADME, tissue-based
How it was run: (§5)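 Fractions from rat liver reductase purification (S-100, 30–70% ammonium sulfate cut, DEAE pool, G50 gel filtration) incubated with 200 μM (R)-sulindac in 100 mM Tris pH 7.4 with 15 mM DTT, 37°C, 100 μl; stopped with acetonitrile; sulindac sulfide quantified by C18 HPLC at 330 nm; specific activity as nmol product/mg protein/h.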

[26] = target: T1, Methionine-R-sulfoxide reductase B1; test: Drug metabolism in rat liver G50 fraction assessed as MSRB1-mediated reduced product formation measured per mg of protein at 200 uM by HPLC analysis; assay type: ADME, tissue-based; how it was run: as §5
[27] = test system: MRC5; test: Cytoprotective activity in TBHP-induced human MRC5 cells at 500 uM incubated for 48 hrs prior to TBHP-challenge measured after 2 hrs; assay type: functional, cell-based
How it was run: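 Normal lung cells preincubated 48 h with 500 μM (R)- or (S)-sulindac or no drug, then challenged with TBHP; viability expressed as percent of cells not exposed to TBHP; mean and S.E. of five repeats; p < 0.05 versus no-drug controls.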

[28] = test system: A549; test: Potentiation of TBHP-induced cytotoxicity in human A549 cells at 500 uM incubated for 48 hrs prior to TBHP-challenge measured after 2 hrs; assay type: functional, cell-based
[29] = test system: Zone of skin; test: Drug metabolism in Sprague-Dawley rat skin assessed as sulindac sulfone formation at 2 mg, ip after 0.5 to 4 hrs by HPLC analysis; conditions: in vivo
[30] = test system: Zone of skin; test: Drug metabolism in Sprague-Dawley rat skin assessed as sulindac sulfide formation at 2 mg, ip after 0.5 to 4 hrs by HPLC analysis; conditions: in vivo
[31] = test system: Liver; test: Drug metabolism in Sprague-Dawley rat liver assessed as sulindac sulfone formation at 2 mg, ip after 0.5 to 4 hrs by HPLC analysis; conditions: in vivo
[32] = test system: Liver; test: Drug metabolism in Sprague-Dawley rat liver assessed as sulindac sulfide formation at 2 mg, ip after 0.5 to 4 hrs by HPLC analysis; conditions: in vivo
[33] = test system: Plasma; test: Drug metabolism in Sprague-Dawley rat plasma assessed as sulindac sulfone formation at 2 mg, ip after 0.5 to 4 hrs by HPLC analysis; conditions: in vivo
[34] = test system: Plasma; test: Drug metabolism in Sprague-Dawley rat plasma assessed as sulindac sulfide formation at 2 mg, ip after 0.5 to 4 hrs by HPLC analysis; conditions: in vivo
[35] = test system: Liver microsome; test: Drug metabolism in rat liver microsomes assessed as sulindac sulfone formation at 200 µM after 60 mins by HPLC analysis in presence of NADPH; conditions: 1 h
[36] = target: T1, Methionine-R-sulfoxide reductase B1; test: Activity of MSRB1 in rat liver S100 fraction assessed as enzyme-mediated drug metabolism measured per mg of protein at 200 uM by HPLC analysis; assay type: ADME; how it was run: as §5
[37] = target: T1, Methionine-R-sulfoxide reductase B1; test: Activity of MSRB1 in rat liver ammonium sulfate fraction assessed as enzyme-mediated drug metabolism measured per mg of protein at 200 uM by HPLC analysis; assay type: ADME; how it was run: as §5
[38] = target: T1, Methionine-R-sulfoxide reductase B1; test: Activity of MSRB1 in rat liver DEAE fraction assessed as enzyme-mediated drug metabolism measured per mg of protein at 200 uM by HPLC analysis; assay type: ADME; how it was run: as §5
[39] = target: T1, Methionine-R-sulfoxide reductase B1; test: Activity of MSRB1 in rat liver G50 fraction assessed as enzyme-mediated drug metabolism measured per mg of protein at 200 uM by HPLC analysis; assay type: ADME; how it was run: as §5

With CN(C)c1ccc(/N=N/c2ccc(S(=O)(=O)N[C@@H](CC[S@@+](C)[O-])C(=O)O)cc2)cc1 the Drug metabolism [1] was “metabolite_detected”, the Drug metabolism [2] was “metabolite_detected” and the Drug metabolism [3] was “metabolite_detected”. For the same molecule, the Drug metabolism [4] was “metabolite_detected”.

For CC1=C(CC(=O)O)c2cc(F)ccc2/C1=C\c1ccc([S+](C)[O-])cc1 (single isomer, unassigned), the Drug metabolism [5] was “metabolite_not_detected”, the Drug metabolism [6] was “metabolite_not_detected” and the Drug metabolism [7] was 380 pmol/h. The Drug metabolism [8] was 460 pmol/h, the Drug metabolism [9] was 130 pmol/h and the Drug metabolism [10] was 73 pmol/h. For the same molecule, the Drug metabolism [11] was 47 pmol/h, the Drug metabolism [12] was “metabolite_not_detected” and the Drug metabolism [13] was “metabolite_not_detected”. For the same molecule, the Drug metabolism [14] was “metabolite_not_detected”, the Drug metabolism [15] was “metabolite_not_detected” and the Drug metabolism [16] was “metabolite_not_detected”. The Drug metabolism [17] was “metabolite_not_detected”, the Drug metabolism [18] was “metabolite_detected” and the Drug metabolism [19] was “metabolite_detected”. For the same molecule, the Drug metabolism [20] was “metabolite_not_detected”, the Drug metabolism [21] was “metabolite_not_detected” and the Drug metabolism [22] was “metabolite_not_detected”. For the same molecule, the Drug metabolism [23] was 4.2 nmol/h, the Drug metabolism [24] was 5.6 nmol/h and the Drug metabolism [25] was 32.6 nmol/h. The Drug metabolism [26] was 1160 nmol/h, the Activity [27] was “Active” and the Activity [28] was “Active”. The Drug metabolism [29] was “metabolite_detected”, the Drug metabolism [30] was “metabolite_detected” and the Drug metabolism [31] was “metabolite_detected”. For the same molecule, the Drug metabolism [32] was “metabolite_detected”, the Drug metabolism [33] was “metabolite_detected” and the Drug metabolism [34] was “metabolite_detected”. For the same molecule, the Drug metabolism [35] was “metabolite_detected”.

In the case of CSCC[C@H](NS(=O)(=O)c1ccc(/N=N/c2ccc(N(C)C)cc2)cc1)C(=O)O, the Drug metabolism [36] is reported as “metabolite_detected”, the Drug metabolism [37] is reported as “metabolite_detected” and the Drug metabolism [38] is reported as “metabolite_detected”. The Drug metabolism [39] was “metabolite_detected”.
